In the library only some 4.1% were active in any assay of this set; here they are far more common.
Cl transport mod: KCC2 cotransporter modulators, thallium flux, primary screen, cell-based, HEK293 KCC2, FluoZin-2 fluorescence, MLSMR; Solute carrier family 12 member 5 (Homo sapiens), Q9H2X9; KCC2 cells, thallium flux FluoZin-2 fluorescence; B-score of Tl+ flux slope (higher = more flux/activation; lower = inhibition) at 10 µM; 190,000 compounds, 2.2% hits; AID 1456, 2008;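 active means thallium flux slope and its plate-corrected score both differing from the plate sample mean at a set confidence after two filtering rounds, in either direction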;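 further: slope of fluorescence scaled to starting intensity during 10 to 20 s after thallium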
hERG rescue: hERG rescue from dofetilide block, primary screen, cell-based, CHO-hERG, FluxOR thallium flux, dofetilide IC70 | Voltage-gated inwardly rectifying potassium channel KCNH2 (Homo sapiens), Q12809 | dofetilide IC70 present | activation (rescue from dofetilide block), less the hit threshold, % at 10 µM | 310,000 compounds, 0.51% hits;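 active means activation above the mean of controls blocked by dofetilide plus 5 SD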;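 further: thallium influx through hERG after potassium depolarization seen as dye fluorescence rise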
KCNQ1 block: inhibitors of human KCNQ1 channel, primary screen, cell-based, thallium flux, high-throughput; Potassium voltage-gated channel subfamily KQT member 1 (Homo sapiens), P51787; CHO-K1 KCNQ1, FluxOR thallium flux fluorescence; active compounds read high; 310,000 compounds, 1.3% hits; B-score at 10 µM; AID 2642, 2010;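 active means compounds whose thallium flux B-score, printed positive for inhibition, exceeds three library SD while starting fluorescence stays within three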;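 further: channel opened by potassium depolarization with thallium stimulus after 20 min compound exposure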
KCNQ1 act: potentiators or activators of KCNQ1 channel, primary screen, cell-based, thallium flux, high-throughput. Potassium voltage-gated channel subfamily KQT member 1 (Homo sapiens), P51787. CHO-K1 KCNQ1, thallium flux FluxOR fluorescence; active compounds read high. B-score at 10 µM. 310,000 compounds, 0.35% hits;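 active means fluorescence ratio B-score, a plate-corrected score, at least three library SD, with initial intensity B-score within 5 SD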
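System: Stable KCNQ1 CHO-K1 line | Incubation: 90 min dye loading and 20 min compound exposure, both at room temperature | Measure: Ratio B score | Medium: Assay buffer for compound exposure, DMSO matched across wells | Compound dosing: Single-concentration screen | Probe or stimulus: K+/Tl+ depolarizing stimulus | Measured by: Kinetic FluxOR fluorescence, 10 s baseline plus 110 s post-stimulus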
KCNK9 inh: KCNK9 potassium channel inhibitors, primary screen, HEK293 cells, thallium flux; 310,000 compounds, 1.2% hits; FluxOR thallium flux fluorescence; active compounds read low; AID 488922, 2010; Potassium channel subfamily K member 9 (Homo sapiens), Q9NPC2; B-score at 10 µM;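 active means ratio B-score over 3 SD below the library mean, with starting fluorescence within 5 SD of its mean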;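 further: negative B-score means less thallium flux so channel inhibition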
Target sequence (Q9NPC2 whole entry, looked up): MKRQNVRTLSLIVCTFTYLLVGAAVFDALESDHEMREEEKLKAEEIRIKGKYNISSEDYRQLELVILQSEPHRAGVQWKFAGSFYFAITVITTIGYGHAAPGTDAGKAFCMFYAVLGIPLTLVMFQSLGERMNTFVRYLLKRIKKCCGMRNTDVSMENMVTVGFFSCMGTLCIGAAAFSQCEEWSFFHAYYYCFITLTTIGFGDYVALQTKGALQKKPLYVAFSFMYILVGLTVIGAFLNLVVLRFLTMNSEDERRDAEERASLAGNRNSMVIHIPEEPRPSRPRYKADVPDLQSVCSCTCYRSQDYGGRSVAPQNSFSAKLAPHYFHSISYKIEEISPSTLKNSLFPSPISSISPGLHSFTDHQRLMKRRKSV
KCNK3 inh: human KCNK3 channel inhibitors, primary screen, CHO cells, FluxOR thallium flux, B-score; Potassium channel subfamily K member 3 (Homo sapiens), O14649; FluxOR fluorescence; active compounds read low; B-score at 10 µM; 340,000 compounds, 0.84% hits; AID 602410, 2012;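 active means B-score under library mean minus 4 SD, starting fluorescence ratio at most library mean plus 5 SD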;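 further: more negative B-score means stronger inhibition of thallium flux through KCNK3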
An asterisk follows results filed as active.

Results for CC12CC3CC1C(C(=O)O2)C3C(=O)O (centres undefined) ?
KCNK3 inh: inactive

How did Cc1ccccc1OCC(=O)OC(C)C(=O)NC1CCCC1 (centres undefined) do in these assays?
KCNK3 inh: inactive

How did CCCCCCc1cc2cc(C(=O)OCC)c(=O)oc2cc1O do in these assays?
Cl transport mod: -0.268; hERG rescue: -3.8; KCNQ1 block: 8*; KCNQ1 act: inactive; KCNK9 inh: inactive; KCNK3 inh: inactive

What do the screens show for `C/C(=N\NC(=O)c1cc(C)nc2ccccc12)c1ccco1`?
Cl transport mod: 0.762; hERG rescue: -13.7; KCNQ1 block: inactive; KCNQ1 act: inactive; KCNK9 inh: inactive; KCNK3 inh: inactive

How did C/C(=N\Nc1ncnc2sc(C)c(C)c12)c1ccccn1 do in these assays?
hERG rescue: -44.2; KCNQ1 block: 11*; KCNQ1 act: inactive; KCNK9 inh: inactive; KCNK3 inh: inactive

How did CN(Cc1ccccc1)C(=S)NC(=O)c1ccc(-c2ccccc2)cc1 do in these assays?
Cl transport mod: 28.8*; hERG rescue: -2.5; KCNQ1 block: inactive; KCNQ1 act: inactive; KCNK9 inh: inactive; KCNK3 inh: inactive

What do the screens show for `O=C(CSc1nc(-c2ccc(Cl)cc2)cs1)Nc1cccc([N+](=O)[O-])c1`?
Cl transport mod: 0.307; hERG rescue: -16.8; KCNQ1 block: 6*; KCNQ1 act: inactive; KCNK9 inh: inactive; KCNK3 inh: inactive

Results for Cc1c(/C=N/NC(=O)c2ccc(O)cc2)c2ccccn2c1C(=O)c1ccc(F)cc1 ?
Cl transport mod: -2.14; hERG rescue: -6.9; KCNQ1 block: inactive; KCNQ1 act: inactive; KCNK9 inh: inactive; KCNK3 inh: inactive

How did CCCCCn1nc(C(=O)OCc2nc(N)nc(Nc3ccccc3)n2)c2ccccc2c1=O do in these assays?
KCNK3 inh: inactive

How did Cc1cc(C)c2ccc(N)nc2c1O do in these assays?
Cl transport mod: -0.4; hERG rescue: -9.1; KCNQ1 block: inactive; KCNQ1 act: inactive; KCNK9 inh: inactive; KCNK3 inh: inactive

Results for Cc1ccc(S(=O)(=O)NN2C(=O)/C(=C\c3ccc(Cl)cc3)SC2=S)cc1 ?
hERG rescue: -2.2; KCNQ1 block: inactive; KCNQ1 act: inactive; KCNK9 inh: inactive; KCNK3 inh: inactive

Results for CCC(=O)Nc1nc2ccc([N+](=O)[O-])cc2s1 ?
Cl transport mod: -0.237; hERG rescue: -13.9; KCNQ1 block: inactive; KCNQ1 act: inactive; KCNK9 inh: inactive; KCNK3 inh: inactive

What do the screens show for `Cc1ccc(-n2ncc3c(NNC(=O)c4cccs4)ncnc32)cc1`?
Cl transport mod: -0.156; hERG rescue: 5.7*; KCNQ1 block: inactive; KCNQ1 act: inactive; KCNK9 inh: inactive; KCNK3 inh: inactive

How did COc1ccc(CCc2nc(-c3ccc(-n4cccc4)cc3)no2)cc1 do in these assays?
Cl transport mod: -1.07; hERG rescue: -12.1; KCNQ1 block: inactive; KCNQ1 act: inactive; KCNK9 inh: -6.63*; KCNK3 inh: inactive

Results for CC(C)(C)c1ccc(CN2C3=NCCCN3c3ccccc32)cc1 ?
Cl transport mod: -0.0553; hERG rescue: -23.3; KCNQ1 block: 11*; KCNQ1 act: inactive; KCNK9 inh: inactive; KCNK3 inh: inactive

Results for Cc1cc(C(C)(C)C)oc1C(=O)N(CC(=O)NC1CCCC1)c1cccc(C(F)(F)F)c1 ?
hERG rescue: 0.0; KCNQ1 block: inactive; KCNQ1 act: inactive; KCNK9 inh: -7.96*; KCNK3 inh: -9.02*

What do the screens show for `COc1ccc(C2=CC(=O)C[C@H](c3ccc(F)cc3)C2)cc1OC`?
KCNK3 inh: inactive

Results for C=CCC[C@@H](Cc1ccc(F)cc1)C(=O)OCCNC(=O)[C@H](CC=C)CC(=O)NCCO ?
KCNK3 inh: inactive

Results for C=CCNc1nc(N2CCCCC2)c(C#N)c2c1CN(Cc1ccccc1)CC2 ?
hERG rescue: -18.6; KCNQ1 block: inactive; KCNQ1 act: inactive; KCNK9 inh: inactive; KCNK3 inh: -11.3*

How did S=C(NCc1ccc(Cl)cc1)NCc1ccco1 do in these assays?
hERG rescue: -10.5; KCNQ1 block: inactive; KCNQ1 act: inactive; KCNK9 inh: inactive; KCNK3 inh: inactive

How did COc1ccc(N2CCN(C(=S)NC(=O)c3cccs3)CC2)c([N+](=O)[O-])c1 do in these assays?
Cl transport mod: 89.8*; hERG rescue: -7.5; KCNQ1 block: inactive; KCNQ1 act: 13*; KCNK9 inh: inactive; KCNK3 inh: inactive

Results for C=CCN(CC=C)C(=S)NC(=O)c1ccc(-c2ccccc2)cc1 ?
Cl transport mod: 31*; hERG rescue: -0.1; KCNQ1 block: inactive; KCNQ1 act: 15*; KCNK9 inh: inactive; KCNK3 inh: inactive

What do the screens show for `CCCCN(C)CC(O)Cn1cc(/C=C/C(=O)c2cccs2)c2ccccc21` (centres undefined)?
Cl transport mod: inactive; hERG rescue: -31.7; KCNQ1 block: 8*; KCNQ1 act: inactive; KCNK9 inh: inactive; KCNK3 inh: inactive

How did CCOc1cc(N2CCOCC2)c(OCC)cc1NC(=O)Cn1cnnn1 do in these assays?
KCNK3 inh: inactive

Results for Cc1csc(=O)n1CC(=O)OCC(=O)Nc1cc(Cl)ccc1[N+](=O)[O-] ?
hERG rescue: -13.2; KCNQ1 block: inactive; KCNQ1 act: inactive; KCNK9 inh: inactive; KCNK3 inh: inactive

What do the screens show for `O=C(Cn1nnc2ccccc21)OCC(=O)c1ccccc1`?
Cl transport mod: 3.19*; hERG rescue: -18.5; KCNQ1 block: inactive; KCNQ1 act: inactive; KCNK9 inh: inactive; KCNK3 inh: inactive

How did CCOC(=O)[C@H]1[C@H]2COc3ccc(OC)cc3[C@H]2N2C(=O)CNC(=O)[C@@]12C do in these assays?
KCNK3 inh: inactive

How did CCc1ccc(-c2nc(SCC(=O)NC3CC3)n[nH]2)cc1 do in these assays?
hERG rescue: -6.0; KCNQ1 block: inactive; KCNQ1 act: inactive; KCNK9 inh: inactive; KCNK3 inh: inactive

How did O=C(COC(=O)C1=Cc2ccccc2OC1)NCc1ccc(F)cc1 do in these assays?
KCNK3 inh: inactive

What do the screens show for `C/C(=N\NC(=O)CSCc1ccccc1Cl)c1cc(O)ccc1O`?
Cl transport mod: -2.97; hERG rescue: 4.7*; KCNQ1 block: inactive; KCNQ1 act: inactive; KCNK9 inh: inactive; KCNK3 inh: inactive

Screening results as filed in PubChem BioAssay.
